Measured values published in ChEMBL document CHEMBL2010794, “Discovery of nor-seco himbacine analogs as thrombin receptor antagonists” (Bioorg Med Chem Lett, 2012).
Active and inactive are the calls of the source. No cut-off for these calls is given here.

How the values were obtained:
[1] = molecular target: T1, Proteinase-activated receptor 1 (Homo sapiens, UniProt P25116); assay: Displacement of [3H]haTRAP from human PAR1 after 1 hr by TopCount scintillation counting
T1 sequence (P25116 whole entry): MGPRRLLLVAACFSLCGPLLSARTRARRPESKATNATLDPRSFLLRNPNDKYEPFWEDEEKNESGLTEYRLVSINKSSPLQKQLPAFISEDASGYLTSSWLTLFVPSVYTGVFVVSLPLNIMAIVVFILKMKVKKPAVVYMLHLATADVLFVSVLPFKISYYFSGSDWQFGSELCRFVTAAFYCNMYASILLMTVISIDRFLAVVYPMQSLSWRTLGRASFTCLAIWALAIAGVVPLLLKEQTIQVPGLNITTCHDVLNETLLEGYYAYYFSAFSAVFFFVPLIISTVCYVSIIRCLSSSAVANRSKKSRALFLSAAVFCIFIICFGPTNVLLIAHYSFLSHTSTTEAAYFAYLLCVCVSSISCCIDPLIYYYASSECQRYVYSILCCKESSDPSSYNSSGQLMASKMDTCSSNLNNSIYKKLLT
How it was run: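 PAR-1 receptors isolated from human platelets; competition binding against [³H]haTRAP radioligand; values expressed as IC₅₀ (nM).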

[2] = AUC (0 to 6 hrs) in rat at 10 mg/kg, po; format: ADME, organism-based; design: time < 6 hr, dose 10 mg/kg, route oral; settings: plasma
How it was run: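 Rats given a single 10 mg/kg oral dose in 0.4% methylcellulose; plasma levels followed up to 6 h; AUC from 0 to 6 h reported in ng h/mL.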

Cynomolgus monkey [3] = assay: Cmax in cynomolgus monkey plasma assessed as M+16 hydroxy metabolite at 3 mg/kg, po; format: ADME, organism-based, Macaca fascicularis; design: dose 3 mg/kg, route oral; settings: in vivo
Liver microsomes = assay: Prodrug activation in rat liver microsomes assessed as (3R,3aR,4S,5R,6S,7aS)-5-ethyl-4-((E)-2-(5-(3-fluorophenyl)pyridin-2-yl)vinyl)-7a-hydroxy-3,6-dimethylhexahydroisobenzofuran-1(3H)-one formation; design: species or system Microsome
[4] = AUC (0 to 24 hrs) in cynomolgus monkey plasma at 3 mg/kg, po; format: ADME, organism-based, Macaca fascicularis; design: time < 24 hr, dose 3 mg/kg, route oral
Cynomolgus monkey [5] = assay: Ex-vivo inhibition of PAR1 in cynomolgus monkey assessed as inhibition of haTRAP-induced platelet aggregation at 1 mg/kg, po at 24 hrs by aggregometry; format: functional; settings: Macaca fascicularis
How it was run: (§1)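 Cynomolgus monkeys dosed orally in 20% PEG-HPBCD (hydrochloride salt for the 7a-hydroxy series); blood sampled at various times up to 24 h; haTRAP added to whole blood at 1 µM to trigger aggregation, measured by aggregometer; result given as % reduction in haTRAP-induced aggregation at the stated dose and time.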

Cynomolgus monkey [6] = assay: AUC (0 to 24 hrs) in cynomolgus monkey plasma assessed as M+16 hydroxy metabolite at 3 mg/kg, po; format: ADME, organism-based, Macaca fascicularis; design: time < 24 hr, dose 3 mg/kg, route oral; settings: in vivo
Cynomolgus monkey [7] = assay: Ex-vivo inhibition of PAR1 in cynomolgus monkey assessed as inhibition of haTRAP-induced platelet aggregation at 3 mg/kg, po at 24 hrs by aggregometry; format: functional; settings: Macaca fascicularis; how it was run: as §1
[8] = Cmax in cynomolgus monkey plasma at 3 mg/kg, po; format: ADME, organism-based, Macaca fascicularis; design: dose 3 mg/kg, route oral
Cynomolgus monkey [9] = assay: Ex-vivo inhibition of PAR1 in cynomolgus monkey assessed as inhibition of haTRAP-induced platelet aggregation at 1 mg/kg, po up to 6 hrs by aggregometry; format: functional, organism-based; design: dose 1 mg/kg; settings: Macaca fascicularis; how it was run: as §1
[10] = AUC (0 to 24 hrs) in cynomolgus monkey at 1 mg/kg, po; format: ADME, organism-based, Macaca fascicularis; design: time < 24 hr, dose 1 mg/kg, route oral; settings: plasma
Cynomolgus monkey [11] = assay: Ex-vivo inhibition of PAR1 in cynomolgus monkey assessed as inhibition of haTRAP-induced platelet aggregation at 3 mg/kg, po at 6 hrs by aggregometry; format: functional; settings: Macaca fascicularis; how it was run: as §1

Structure (SMILES) | AUC(0-t) at 6 h [2] | IC50 ([1]; read-out: IC50) | also measured
CC[C@H]1[C@H](/C=C/c2ccc(-c3ccc(C#N)cc3)cn2)[C@@H]2[C@@H](C)OC(=O)[C@]2(O)C[C@@H]1C | – | – | IC50 [1]: Not Active
CC[C@H]1[C@H](/C=C/c2ccc(-c3cccc(OC)c3)cn2)[C@@H]2[C@@H](C)OC(=O)[C@]2(O)C[C@@H]1C | 2440 ng·h/mL | 18 nM | –
CC[C@H]1[C@H](/C=C/c2ccc(-c3ccoc3)cn2)[C@@H]2[C@@H](C)OC(=O)[C@]2(O)C[C@@H]1C | 148 ng·h/mL | 8.6 nM | –
CC[C@H]1[C@H](/C=C/c2ccc(-c3cccc(F)c3)cn2)[C@@H]2[C@@H](C)OC(=O)[C@@H]2C[C@@H]1C | 230 ng·h/mL | 15 nM | Cmax (Cynomolgus monkey [3]): 98 ng/mL; Drug metabolism (Liver microsomes): Active; AUC(0-t) at 24 h [4]: 451 ng·h/mL; inhibition in vivo at 1 mg/kg (Cynomolgus monkey [5]): 69%; AUC (Cynomolgus monkey [6]): 1400 ng·h/mL; inhibition in vivo at 3 mg/kg (Cynomolgus monkey [7]): 100%; Cmax [8]: 62 ng/mL
CC[C@H]1[C@H](/C=C/c2ccc(-c3cccc(C)c3)cn2)[C@@H]2[C@@H](C)OC(=O)[C@@H]2C[C@@H]1C | – | 45 nM | –
CC[C@H]1[C@H](CCc2ccc(-c3cccc(C(F)(F)F)c3)cn2)[C@@H]2[C@@H](C)OC(=O)[C@@H]2C[C@@H]1C | – | 225 nM | –
CC[C@H]1[C@H](/C=C/c2ccc(-c3cccc(C(F)(F)F)c3)cn2)[C@@H]2[C@@H](C)OC(=O)[C@@H]2C[C@@H]1C | – | 24 nM | –
CC[C@H]1[C@H](/C=C/c2ccc(-c3ccsc3)cn2)[C@@H]2[C@@H](C)OC(=O)[C@]2(O)C[C@@H]1C.Cl | – | – | AUC(0-t) at 24 h [4]: 4740 ng·h/mL; inhibition in vivo at 3 mg/kg (Cynomolgus monkey [7]): 90%
CC[C@H]1[C@H](/C=C/c2ccc(-c3cccc(C)c3)cn2)[C@@H]2[C@@H](C)OC(=O)[C@]2(O)C[C@@H]1C | 203 ng·h/mL | 35 nM | –
CC[C@H]1[C@H](/C=C/c2ccc(-c3cccc(C#N)c3)cn2)[C@@H]2[C@@H](C)OC(=O)[C@]2(O)C[C@@H]1C | 1080 ng·h/mL | 20 nM | –
CC[C@H]1[C@H](/C=C/c2ccc(-c3ccccc3)cn2)[C@@H]2[C@@H](C)OC(=O)[C@]2(O)C[C@@H]1C | 3300 ng·h/mL | 6.4 nM | –
CC[C@H]1[C@H](/C=C/c2ccc(-c3cccc(F)c3)cn2)[C@@H]2[C@@H](C)OC(=O)[C@]2(O)C[C@@H]1C | 1140 ng·h/mL | 27 nM | inhibition (Cynomolgus monkey [9]): Active; inhibition in vivo at 3 mg/kg (Cynomolgus monkey [7]): 100%; AUC(0-t) at 24 h [10]: 4280 ng·h/mL
CC[C@H]1[C@H](/C=C/c2ccc(-c3ccoc3)cn2)[C@@H]2[C@@H](C)OC(=O)[C@]2(O)C[C@@H]1C.Cl | – | – | AUC(0-t) at 24 h [4]: 4110 ng·h/mL; inhibition in vivo at 3 mg/kg (Cynomolgus monkey [7]): 35%
CC[C@H]1[C@H](/C=C/c2ccc(-c3ccccc3OC)cn2)[C@@H]2[C@@H](C)OC(=O)[C@]2(O)C[C@@H]1C | 168 ng·h/mL | 8.1 nM | –
CC[C@H]1[C@H](/C=C/c2ccc(-c3cccc(Cl)c3)cn2)[C@@H]2[C@@H](C)OC(=O)[C@@H]2C[C@@H]1C | – | 28 nM | –
CC[C@H]1[C@H](/C=C/c2ccc(-c3cccc(C)c3)cn2)[C@@H]2[C@@H](C)OC(=O)[C@]2(O)C[C@@H]1C.Cl | – | – | inhibition in vivo at 3 mg/kg (Cynomolgus monkey [11]): 100%; AUC(0-t) at 24 h [4]: 2770 ng·h/mL
CC[C@H]1[C@H](/C=C/c2ccc(-c3ccccc3Cl)cn2)[C@@H]2[C@@H](C)OC(=O)[C@@H]2C[C@@H]1C | – | 25 nM | –
CC[C@H]1[C@H](/C=C/c2ccc(-c3cccc(Cl)c3Cl)cn2)[C@@H]2[C@@H](C)OC(=O)[C@@H]2C[C@@H]1C | 1150 ng·h/mL | 13 nM | AUC(0-t) at 24 h [4]: 573 ng·h/mL; AUC (Cynomolgus monkey [6]): 813 ng·h/mL; inhibition in vivo at 3 mg/kg (Cynomolgus monkey [7]): 95%
